Assay outcomes deposited in PubChem by SRMLSC.
Only a selection was taken, and hits are over-represented in it overall.
H69AR inhibit – proliferation blockers of H69AR lung cancer cells, primary screen, cell-based, human, 86K library. H69AR lung tumor viability, ATP luminescence, 72 h; stronger effect = lower value. hit rate 6% among 85,000. AID 598, 2007. viability, % at 10 µM;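 active = viability at or below 40%; inactive = viability above 40%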;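 note: multidrug resistant small cell line overexpressing MRP-1 efflux transporter; 100% = mean luminescence of untreated control wells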
HCT116 PTEN-null – growth suppression of PTEN-null HCT116, primary screen, cell-based, CellTiter-Glo | viability, % at 10 µM | hit rate 1.2% among 140,000 | AID 827, 2007 | HCT116 PTEN-null viability, 60 h; stronger effect = lower value;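 active = viability at or below a set limit, 4 SD under the median of all tested compounds, cut at about 3.7% in these data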;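 note: PTEN knockout HCT116 line with beta catenin targeted HCT116 as companion control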
Fibroblast inh – antiproliferative effect on LL 47 fibroblasts – human, LL 47 cells, CellTiter-Glo luminescence, primary screen. LL 47 human lung fibroblast viability, ATP luminescence; stronger effect = lower value. viability, % at 10 µM. hit rate 1.1% among 85,000. AID 719, 2007;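 active = viability at or below 50% in the single dose screen; inactive = viability above 50%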;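 note: compound exposure lasted 72 h before the ATP readout; 100% = median luminescence of untreated cell-only wells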
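Test system: LL 47 human lung fibroblasts / Incubation: 72 h compound exposure at 37 °C after overnight plating / Technique: luminescent ATP detection, CellTiter-Glo / Compound dosing: 0.1% DMSO in all compound wells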
HUVEC prolif 384 – inhibitors of HUVEC proliferation, primary screen, cell-based, 384-well; CellTiter-Glo luminescence, 72 h; stronger effect = lower value; viability, % at 10 µM (by protocol); hit rate 1.1% among 86,000;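 active = viability at or below 30%; inactive = viability above 30%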;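 note: 100% = median luminescence of DMSO-only cell control wells on each plate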
bCat KO growth – primary screen for growth suppressors in beta-catenin knockout HCT116 cells (colon tumor, human). HCT116 beta-catenin knockout viability, CellTiter-Glo, 60 h; stronger effect = lower value. viability, % at 10 µM. hit rate 1.5% among 140,000;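 active = viability at or under a set limit, the compound median less 4 SD, cut at about 6% in these data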;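 note: 0% = Hyamine 1622 control at 20 µM and 100% = untreated cell control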
An asterisk follows results filed as active; / = no result shown.

SMILES | H69AR inhibit | HCT116 PTEN-null | Fibroblast inh | HUVEC prolif 384 | bCat KO growth
CC1CCc2sc(C(=O)N=Nc3c(O)[nH]c4ccccc34)cc2C1 (stereo not drawn) | / | 77.3 | / | / | 89.9
CCCc1nc2ccccc2c(=O)n1/N=C/c1c(C)[nH]n(-c2ccc(C)cc2)c1=O | 27.1* | 49.7 | 87.8 | 64.3 | 39.1
CCOC(=O)C1=C(C)n2c(s/c(=C/c3cccc([N+](=O)[O-])c3)c2=O)=NC1c1ccc(O)c(OC)c1 (stereo not drawn) | 3.2* | 6.7 | 16.9* | 7.4* | 1.9*
COc1cccc(/C=N/Nc2ncnc3scc(-c4ccccc4)c23)c1O | / | 14.2 | / | / | 8.6
O=C(NC1CCCCC1)c1sc(N2CCOCC2)nc1-c1ccccc1 | / | 64.1 | / | / | 70.2
Cc1ccccc1C(=O)N/N=C/c1ccc([N+](=O)[O-])s1 | 21.2* | 2.6* | 63.8 | 7.2* | 3.6*
Cc1ccc(C)c(OCC(O)CN2CCC(CN3C(=O)c4cccc5cccc(c45)C3=O)CC2)c1 (stereo not drawn) | / | 1.2* | / | / | 1.2*
Cn1c(=O)c2c(nc(CN3CCN(c4ccccc4)CC3)n2Cc2ccccc2Cl)n(C)c1=O | 23.6* | 52.4 | 84.3 | 75.3 | 71.1
CCc1ccc(NC(=O)CSc2nc3ccccc3c(=O)n2CCCC(=O)N2CCCC2)cc1 | 29.6* | 54.9 | 74.5 | 54.8 | 52.1
Cc1nc2c(ccc3nc(NC(=O)c4ccc(S(=O)(=O)N(C)C)cc4)sc32)s1 | 35.2* | 74.3 | 94.6 | 46.7 | 80.3
COc1ccc(NS(=O)(=O)c2cccc(N/C(=N\S(=O)(=O)c3ccccc3)c3ccc(F)cc3)c2)cc1 | / | 50.7 | / | / | 49.6
COC(=O)C1=C(C)NC=C([N+](=O)[O-])C1c1ccc(OC)cc1 (stereo not drawn) | / | 100.0 | / | / | 90.3
O=c1[nH]c(NCc2ccco2)nnc1Cc1ccccc1Cl | 30.3* | 36.9 | 77.3 | 48.4 | 30.1
Oc1ccc(/C=N/n2c(-c3ccco3)csc2=Nc2cccnc2)c(O)c1 | / | 30.6 | / | / | 30.8
Cc1ccc(C(=O)c2ccc([N+](=O)[O-])cc2)cc1 | 98.7 | 97.5 | 104.8 | 115.7 | 97.6
O=C(CC1SCCNC1=O)Nc1cc(Cl)cc(Cl)c1 (stereo not drawn) | 87.6 | 96.7 | 47.4* | 88.4 | 95.5
CCCCN1CNC(=S)N(Cc2ccccc2)C1 | / | 89.7 | / | / | 88.5
N=c1c(-c2nc3ccccc3[nH]2)cc(C(=O)c2ccco2)nn1-c1ccccc1 | / | 59.8 | / | / | 57.4
Cc1ccc(-c2nn(CC(=O)Nc3ccc4c(c3)nc3n4CCOC3)c(=O)c3ccccc23)cc1 | 88.7 | 79.1 | 95.7 | 49.8 | 93.3
CCCn1c(C)cc(C(=O)COC(=O)CN=C2NS(=O)(=O)c3ccccc32)c1C | / | 94.7 | / | / | 100.4
CN1CCN(C2=Cc3ccccc3Sc3cc(F)c(F)cc32)CC1 | 7.1* | 42.9 | 88.7 | 6.7* | 39.7
CC1CCN(c2cc(N3CCOCC3)c([N+](=O)[O-])cc2F)CC1 | / | 63.9 | / | / | 70.3
Cc1cc(C)c(NS(=O)(=O)c2ccc(NC(=O)/C=C/C(=O)O)cc2)c(C)c1 | / | 99.0 | / | / | 99.5
CCn1c(SCC(=O)Nc2nc3ccc(OC)cc3s2)nc2c1c(=O)n(C)c(=O)n2C | 17.1* | 65.8 | 93.9 | 72.7 | 69.0
COc1ccccc1NC(=O)Nc1c(C)n(C)n(-c2ccccc2)c1=O | 32.2* | 92.7 | 101.9 | 94.2 | 99.9
SMILES | H69AR inhibit | HCT116 PTEN-null | Fibroblast inh | HUVEC prolif 384 | bCat KO growth
O=C(Nc1ccccc1NC(=O)c1ccco1)c1ccco1 | 95.7 | 59.8 | 102.4 | 112.5 | 52.2
CCOC(=O)/C(=C\c1ccccc1)C(=O)c1cc(C(C)=O)c(Nc2ccccc2)s1 | 2.1* | 2.4* | 19.3* | 3.8* | 6.7
O=C(/C=C/c1cccc(C(F)(F)F)c1)Nc1cccc(C(F)(F)F)c1 | / | 2.3* | / | / | 3.8*
CCSc1nnc(CNC(=O)C23CC4CC(CC(C4)C2)C3)n1C1CCCCC1 | / | 98.3 | / | / | 96.4
CN1CCN(C2=Cc3cc(Cl)ccc3Sc3cc(F)ccc32)CC1 | 51.1 | 6.9 | 87.3 | 4.9* | 1.3*
COc1ccc(/C=C(\C#N)C(=O)OCC(=O)Nc2c(C)cccc2C(C)C)cc1 | / | 96.5 | / | / | 93.3
COc1ccc(CCn2c(N)c(C(=O)NCc3ccco3)c3nc4ccccc4nc32)cc1 | / | 32.5 | / | / | 40.4
CCOc1ccccc1-n1c(CN2CCN(C(=O)c3ccco3)CC2)nc2ccccc2c1=O | 62.7 | 2.5* | 14.6* | 51.8 | 3.6*
O=C(NCCc1ccccc1)c1ccc(Cl)nc1 | 110.3 | 103.6 | 103.8 | 107.9 | 98.5
CC(=O)CSc1nc2ccccc2o1 | 106.5 | 101.1 | 108.0 | 104.3 | 95.5
